Five molecules from ChEMBL document CHEMBL3352558, “β-Keto and β-hydroxyphosphonate analogs of biotin-5'-AMP are inhibitors of holocarboxylase synthetase” (Bioorg Med Chem Lett, 2014) can be followed below.

The target in assay [1] is T1, Biotin--protein ligase (Homo sapiens) (UniProt P50747).
T1 sequence (whole entry): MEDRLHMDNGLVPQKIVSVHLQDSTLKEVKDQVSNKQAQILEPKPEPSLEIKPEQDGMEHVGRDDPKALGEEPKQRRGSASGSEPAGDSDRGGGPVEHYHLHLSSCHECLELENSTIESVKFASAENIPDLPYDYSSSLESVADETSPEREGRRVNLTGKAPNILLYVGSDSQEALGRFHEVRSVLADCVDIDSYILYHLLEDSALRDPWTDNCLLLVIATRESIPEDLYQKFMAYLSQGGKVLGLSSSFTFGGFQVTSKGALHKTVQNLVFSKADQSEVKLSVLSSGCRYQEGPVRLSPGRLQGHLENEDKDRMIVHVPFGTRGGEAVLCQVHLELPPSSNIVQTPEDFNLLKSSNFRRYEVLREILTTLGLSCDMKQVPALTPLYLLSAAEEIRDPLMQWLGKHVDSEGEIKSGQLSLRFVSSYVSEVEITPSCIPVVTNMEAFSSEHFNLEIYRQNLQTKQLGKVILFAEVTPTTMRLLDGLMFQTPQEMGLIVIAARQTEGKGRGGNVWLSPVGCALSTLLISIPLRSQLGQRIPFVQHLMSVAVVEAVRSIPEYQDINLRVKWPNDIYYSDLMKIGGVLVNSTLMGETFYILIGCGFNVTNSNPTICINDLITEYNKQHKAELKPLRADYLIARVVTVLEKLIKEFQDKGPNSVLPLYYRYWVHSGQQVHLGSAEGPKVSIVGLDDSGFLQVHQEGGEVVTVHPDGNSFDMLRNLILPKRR
Briefly: Inhibition of human recombinant HLCS using P67 as substrate at 500 uM after 2 hrs relative to vehicle-treated control.

Assay [2] in a line: Binding affinity to Staphylococcus aureus biotin protein ligase.
Assay [3] can be described thus: Selectivity for Staphylococcus aureus biotin protein ligase over human HLCS.
The target of assay [4] is T2, Biotin--protein ligase (Homo sapiens, UniProt P50747).
T2 sequence (P50747 whole entry): T1 sequence (whole entry)
Kind of assay: (§1) Inhibition of human recombinant HLCS using P67 as substrate after 2 hrs relative to vehicle-treated control.

Assay [5] has as its target T1, Biotin--protein ligase (Homo sapiens). Briefly: Competitive inhibition of human recombinant HLCS using P67 as substrate by Western blotting analysis in presence of biotin. In a few lines: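 Recombinant HLCS (30 nM) with 2 µM p67 and the activity-assay cofactors; inhibitor fixed at 250 µM or absent, biotin varied 0-360 µM. Reactions stopped with Tricine loading dye and 95°C for 10 min. Biotinylated p67 detected by Western blot with anti-biotin and infrared imaging.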

Assay [6] shares this target. The assay is described as §1.

Structures are written as SMILES. The source made the active and inactive calls. The calls are words filed in the database; no cut-off is given here.

For `Nc1ncnc2c1ncn2[C@@H]1O[C@H](COP(=O)(O)OCCCCC[C@@H]2SC[C@@H]3NC(=O)N[C@@H]32)[C@@H](O)[C@H]1O`, the inhibition (as a rule, the relative decrease from the control value, in per cent) in assay [1] came out at 98%. Also, in assay [2], affinity was put at a Ki of 0.03 µM.
Take `Nc1ncnc2c1ncn2[C@@H]1O[C@H](Cn2cc(CCCC[C@@H]3SC[C@@H]4NC(=O)N[C@@H]43)nn2)[C@@H](O)[C@H]1O`: the Selectivity ratio in assay [3] is more than 1100.
Turning to `Nc1ncnc2c1ncn2[C@@H]1O[C@H](COP(=O)(O)CC(O)CCCC[C@@H]2SC[C@@H]3NC(=O)N[C@@H]32)[C@@H](O)[C@H]1O` (stereo partly drawn), the inhibition in assay [1] was determined as 67.7%. In assay [4], the IC50 (in general, the concentration that inhibits the measured activity by half) turned out to be 204 µM and the Ki – broadly, the equilibrium dissociation constant of an inhibitor or competing ligand from its target – came out at 10.4 µM. Besides, in assay [5], the inhibition result is “Active”.
On to `COP(=O)(O)CC(=O)CCCC[C@@H]1SC[C@@H]2NC(=O)N[C@@H]21`, for which the inhibition entry in assay [5] is “inactive”.
With `Nc1ncnc2c1ncn2[C@@H]1O[C@H](COP(=O)(O)CC(=O)CCCC[C@@H]2SC[C@@H]3NC(=O)N[C@@H]32)[C@@H](O)[C@H]1O`, the inhibition in assay [1] is 81.3%. For the same molecule, in assay [4], the IC50 came out at 39.7 µM and the inhibition constant Ki worked out at 2 µM. In addition, the inhibition entry in assay [6] is “Dose-dependent effect”. Further, the inhibition result in assay [5] is “Active”.
